Measured values as given in ChEMBL document CHEMBL4017535 (J Med Chem, 2017).

How the values were obtained:
[1] = target: Histone acetyltransferase KAT2B (Homo sapiens, UniProt Q92831); experiment: Binding affinity to human PCAF (G715 to D831 residues) expressed in mammalian expression system by BROMOscan assay
[2] = Half life in po dosed monkey; type: ADME, organism-based, Macaca mulatta; settings: rhesus monkey, in vivo
[3] = test system: Liver; experiment: Unbound intrinsic clearance in rat liver microsomes at 10 uM preincubated for 5 mins followed by NADPH addition measured after 60 mins by HPLC-UV-MS analysis; type: ADME, microsome; settings: 1 h
[4] = Oral bioavailability in dog; type: ADME, organism-based, Canis lupus familiaris; settings: in vivo
[5] = Plasma clearance in mouse at 3 mg/kg, iv; type: ADME, organism-based
[6] = Apparent oral plasma clearance in human at 1 mg; type: ADME
Summary of the method: (§1)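 Clinical PK in subjects with cancer after a single 1 mg oral dose, n = 3. Apparent clearance was reported as PO CLp/F in L/hr.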

[7] = target: Transcription initiation factor TFIID subunit 1-like (Homo sapiens, UniProt Q8IZX4); experiment: Binding affinity to human TAF1L (2) (Q1523 to D1654 residues) expressed in bacterial expression system by BROMOscan assay
Chain of Transcription initiation factor TFIID subunit 1-like (Q8IZX4 whole entry, the tested form may be a part): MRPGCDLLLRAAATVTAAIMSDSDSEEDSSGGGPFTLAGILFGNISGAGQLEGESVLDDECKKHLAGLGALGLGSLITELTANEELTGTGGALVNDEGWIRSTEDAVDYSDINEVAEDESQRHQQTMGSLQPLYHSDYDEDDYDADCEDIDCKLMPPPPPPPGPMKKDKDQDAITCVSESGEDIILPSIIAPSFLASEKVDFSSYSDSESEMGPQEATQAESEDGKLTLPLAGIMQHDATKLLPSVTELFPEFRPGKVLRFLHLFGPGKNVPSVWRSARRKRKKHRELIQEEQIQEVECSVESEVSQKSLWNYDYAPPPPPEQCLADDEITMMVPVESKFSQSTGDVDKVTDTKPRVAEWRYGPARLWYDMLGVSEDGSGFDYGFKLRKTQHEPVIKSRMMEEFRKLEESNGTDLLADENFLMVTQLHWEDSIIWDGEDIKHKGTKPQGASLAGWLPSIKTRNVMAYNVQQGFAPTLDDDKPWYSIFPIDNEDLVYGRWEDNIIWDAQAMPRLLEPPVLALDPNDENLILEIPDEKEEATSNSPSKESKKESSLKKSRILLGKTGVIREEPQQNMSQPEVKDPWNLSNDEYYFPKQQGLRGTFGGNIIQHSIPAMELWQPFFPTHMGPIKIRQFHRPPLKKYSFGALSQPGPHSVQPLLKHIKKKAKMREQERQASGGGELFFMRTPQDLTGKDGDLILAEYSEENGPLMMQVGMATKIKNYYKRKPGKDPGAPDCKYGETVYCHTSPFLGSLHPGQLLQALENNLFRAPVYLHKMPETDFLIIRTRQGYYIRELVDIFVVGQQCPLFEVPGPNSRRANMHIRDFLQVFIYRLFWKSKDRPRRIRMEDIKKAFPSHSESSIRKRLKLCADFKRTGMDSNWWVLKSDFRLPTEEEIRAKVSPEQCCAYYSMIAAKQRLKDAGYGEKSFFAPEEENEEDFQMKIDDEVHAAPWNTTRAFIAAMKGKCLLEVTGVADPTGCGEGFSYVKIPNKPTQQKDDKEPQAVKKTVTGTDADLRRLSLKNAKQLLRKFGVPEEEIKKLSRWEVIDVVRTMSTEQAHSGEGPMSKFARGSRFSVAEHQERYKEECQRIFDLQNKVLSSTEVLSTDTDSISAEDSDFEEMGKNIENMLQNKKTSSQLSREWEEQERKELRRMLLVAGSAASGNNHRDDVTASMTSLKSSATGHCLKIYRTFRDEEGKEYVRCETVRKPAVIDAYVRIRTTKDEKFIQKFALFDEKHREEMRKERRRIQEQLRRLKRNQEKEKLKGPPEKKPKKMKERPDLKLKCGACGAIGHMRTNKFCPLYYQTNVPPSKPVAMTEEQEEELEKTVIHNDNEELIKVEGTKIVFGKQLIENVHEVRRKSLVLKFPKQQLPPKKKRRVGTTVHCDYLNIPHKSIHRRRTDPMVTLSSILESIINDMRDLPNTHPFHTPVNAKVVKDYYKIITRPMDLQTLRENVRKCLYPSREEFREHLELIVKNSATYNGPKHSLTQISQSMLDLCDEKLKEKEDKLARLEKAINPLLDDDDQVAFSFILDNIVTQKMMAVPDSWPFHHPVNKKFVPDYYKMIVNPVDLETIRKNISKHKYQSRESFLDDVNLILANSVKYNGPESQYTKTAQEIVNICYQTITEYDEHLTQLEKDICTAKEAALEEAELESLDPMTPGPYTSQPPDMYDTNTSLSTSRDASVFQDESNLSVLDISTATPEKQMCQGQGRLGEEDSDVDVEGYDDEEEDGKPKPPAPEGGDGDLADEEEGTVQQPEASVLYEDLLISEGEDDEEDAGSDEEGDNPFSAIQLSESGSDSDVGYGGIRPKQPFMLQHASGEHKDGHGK

[8] = target: Histone acetyltransferase KAT2A (Homo sapiens, UniProt Q92830); experiment: Binding affinity to human GCN5L2 (E726 to K837 residues) expressed in bacterial expression system by BROMOscan assay
[9] = Intrinsic clearance in human hepatocytes; type: ADME, cell-based, Hepatocyte; settings: read-out: CLH (converted)
[10] = Intrinsic clearance in rat hepatocytes; type: ADME, cell-based, Hepatocyte; settings: read-out: CLH (converted)
[11] = target: Bromodomain-containing protein 4 (Homo sapiens, UniProt O60885); experiment: Binding affinity to N-terminal His6-tagged human BRD4 BD1 to BD2 (K57 to K550 residues) by isothermal titration calorimetry
[12] = target: Bromodomain testis-specific protein (Homo sapiens, UniProt Q58F21); experiment: Binding affinity to BRDT BD1 to BD2 (N21 to P380 residues) (unknown origin)
[13] = Intrinsic clearance in rat liver microsomes at 10 uM preincubated for 5 mins followed by NADPH addition measured after 60 mins by HPLC-UV-MS analysis; type: ADME, microsome; settings: read-out: CLH (converted)
[14] = Oral bioavailability in rat at 1 mg/kg; type: ADME, organism-based; settings: in vivo
Summary of the method: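 In rats, 1 mg/kg was given by both IV and PO routes. IV clearance is unbound (Cl_p,u, L/hr/kg). FaFg is taken as F/(1-Clp/Qh), using rat Qh 3.8 L/hr/kg. Unbound plasma fraction was determined in rat plasma.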

[15] = test system: Mus musculus; experiment: Oral absorption in mouse at 10 mg/kg; type: ADME, organism-based; settings: in vivo
Summary of the method: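 Oral absorption is expressed as FaFg, calculated as F/(1-Clp/Qh). Liver blood flow (Qh) was 5.2 L/hr/kg for mouse and 3.8 L/hr/kg for rat. Mouse dosing was 3 mg/kg IV and 10 mg/kg PO; rat dosing was 1 mg/kg IV and PO.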

[16] = test system: MX1; experiment: Antiproliferative activity against human MX1 cells after 72 hrs by Cell Titer Glo assay; type: functional, cell-based; settings: MX1, 72 h
[17] = target: Bromodomain adjacent to zinc finger domain protein 2B (Homo sapiens, UniProt Q9UIF8); experiment: Binding affinity to human BAZ2B (S2054 to S2168 residues) expressed in bacterial expression system by BROMOscan assay
Chain of Bromodomain adjacent to zinc finger domain protein 2B (Q9UIF8 whole entry, the tested form may be a part): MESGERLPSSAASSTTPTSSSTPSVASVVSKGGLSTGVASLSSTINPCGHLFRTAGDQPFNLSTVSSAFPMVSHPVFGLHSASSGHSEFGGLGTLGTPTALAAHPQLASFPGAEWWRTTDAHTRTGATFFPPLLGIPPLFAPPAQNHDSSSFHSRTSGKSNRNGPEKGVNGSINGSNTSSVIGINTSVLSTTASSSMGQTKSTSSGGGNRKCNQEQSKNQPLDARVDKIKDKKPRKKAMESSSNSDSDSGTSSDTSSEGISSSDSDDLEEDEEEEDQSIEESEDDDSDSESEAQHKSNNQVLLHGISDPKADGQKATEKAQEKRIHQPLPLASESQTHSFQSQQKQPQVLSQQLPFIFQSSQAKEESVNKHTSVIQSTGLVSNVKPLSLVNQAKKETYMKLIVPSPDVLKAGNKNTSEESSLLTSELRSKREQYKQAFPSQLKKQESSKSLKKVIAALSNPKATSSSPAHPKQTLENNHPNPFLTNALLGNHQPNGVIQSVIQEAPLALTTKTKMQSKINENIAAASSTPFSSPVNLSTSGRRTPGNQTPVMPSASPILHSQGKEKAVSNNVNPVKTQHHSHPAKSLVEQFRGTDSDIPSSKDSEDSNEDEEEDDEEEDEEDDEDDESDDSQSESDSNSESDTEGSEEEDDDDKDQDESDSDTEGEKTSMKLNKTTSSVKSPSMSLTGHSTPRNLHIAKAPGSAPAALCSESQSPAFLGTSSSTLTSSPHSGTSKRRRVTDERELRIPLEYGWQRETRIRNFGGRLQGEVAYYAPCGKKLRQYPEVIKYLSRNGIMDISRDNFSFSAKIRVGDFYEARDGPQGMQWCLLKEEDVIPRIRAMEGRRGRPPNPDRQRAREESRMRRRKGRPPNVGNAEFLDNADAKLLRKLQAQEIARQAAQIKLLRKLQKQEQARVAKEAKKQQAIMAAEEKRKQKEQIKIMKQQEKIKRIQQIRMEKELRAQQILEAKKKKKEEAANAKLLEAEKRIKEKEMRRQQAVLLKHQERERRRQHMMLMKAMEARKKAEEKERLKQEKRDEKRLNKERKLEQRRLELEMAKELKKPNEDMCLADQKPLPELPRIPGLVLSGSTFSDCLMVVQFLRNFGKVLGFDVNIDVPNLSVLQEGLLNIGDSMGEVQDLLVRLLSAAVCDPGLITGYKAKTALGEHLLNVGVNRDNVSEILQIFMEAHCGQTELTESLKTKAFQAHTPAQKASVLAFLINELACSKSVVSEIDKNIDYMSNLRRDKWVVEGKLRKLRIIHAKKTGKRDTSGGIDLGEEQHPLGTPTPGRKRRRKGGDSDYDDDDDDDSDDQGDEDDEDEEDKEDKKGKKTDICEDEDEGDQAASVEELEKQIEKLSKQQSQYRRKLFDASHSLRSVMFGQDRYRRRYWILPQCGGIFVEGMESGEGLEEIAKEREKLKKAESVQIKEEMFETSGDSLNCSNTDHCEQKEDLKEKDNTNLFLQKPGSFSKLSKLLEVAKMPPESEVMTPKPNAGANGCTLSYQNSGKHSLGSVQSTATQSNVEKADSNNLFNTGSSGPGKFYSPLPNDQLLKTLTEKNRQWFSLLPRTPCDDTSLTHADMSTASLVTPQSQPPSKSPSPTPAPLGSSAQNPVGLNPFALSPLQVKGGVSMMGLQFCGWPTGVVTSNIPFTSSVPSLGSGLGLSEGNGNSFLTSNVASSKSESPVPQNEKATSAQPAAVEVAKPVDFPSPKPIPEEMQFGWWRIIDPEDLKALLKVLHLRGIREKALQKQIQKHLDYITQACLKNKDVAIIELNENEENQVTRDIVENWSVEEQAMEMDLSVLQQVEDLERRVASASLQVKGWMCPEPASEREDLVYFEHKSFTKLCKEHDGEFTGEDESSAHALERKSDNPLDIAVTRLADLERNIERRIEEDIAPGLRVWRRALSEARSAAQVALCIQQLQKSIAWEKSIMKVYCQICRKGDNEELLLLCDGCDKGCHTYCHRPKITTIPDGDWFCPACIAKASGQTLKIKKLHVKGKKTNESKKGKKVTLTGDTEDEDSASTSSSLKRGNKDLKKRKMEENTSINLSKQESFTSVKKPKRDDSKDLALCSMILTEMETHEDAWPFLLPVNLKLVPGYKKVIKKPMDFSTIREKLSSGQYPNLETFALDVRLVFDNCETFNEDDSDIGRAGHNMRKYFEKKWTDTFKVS

[18] = Intrinsic clearance in mouse liver microsomes; type: ADME, microsome; settings: read-out: CLH (converted)
[19] = target: Translocator protein (Rattus norvegicus) (UniProt P16257); experiment: Displacement of [3H]PK-11195 from peripheral benzodiazepine receptor in rat heart at 10 uM
[20] = Plasma clearance in rat at 1 mg/kg, iv; type: ADME, organism-based
[21] = Plasma clearance in iv dosed monkey; type: ADME, organism-based, Macaca mulatta; settings: rhesus monkey
[22] = test system: Mus musculus; experiment: Plasma unbound clearance in mouse at 3 mg/kg, iv; type: ADME, organism-based; settings: in vivo
Summary of the method: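 Mouse PK: 3 mg/kg IV and 10 mg/kg PO. Clearance is expressed unbound, Cl_p,u in L/hr/kg. AUC is unbound, in µM*hr. FaFg is computed as F/(1-Clp/Qh), with mouse liver blood flow Qh 5.2 L/hr/kg. Unbound plasma fraction was measured separately.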

[23] = Fraction unbound in rat plasma at 1 uM after 4 hrs by LC-MS/MS method; type: ADME, cell-free
[24] = target: Chromatin remodeling regulator CECR2 (Homo sapiens, UniProt Q9BXF3); experiment: Binding affinity to human CECR2 (P423 to D543 residues) expressed in bacterial expression system by BROMOscan assay
[25] = species: Rattus norvegicus; experiment: Drug excretion in rat using radiolabelled compound; type: ADME; settings: in vivo
[26] = Half life in rat at 1 mg/kg, po; type: ADME, organism-based; settings: in vivo
[27] = target: Translocator protein (Homo sapiens, UniProt P30536); experiment: Antagonist activity at peripheral benzodiazepine receptor (unknown origin)
[28] = target: Adenosine receptor A2a (Homo sapiens) (UniProt P29274); settings: HEK293, 10 uM
[29] = Half life in human at 1 mg, po; type: ADME; settings: in vivo; summary of the method: as §1
[30] = Intrinsic clearance in monkey hepatocytes; type: ADME, cell-based, Macaca mulatta, Hepatocyte; settings: rhesus monkey, read-out: CLH (converted)
[31] = Plasma clearance in iv dosed human; type: ADME, organism-based
[32] = Oral bioavailability in monkey; type: ADME, organism-based, Macaca mulatta; settings: rhesus monkey, in vivo
[33] = target: Protein polybromo-1 (Homo sapiens, UniProt Q86U86); experiment: Binding affinity to human PBRM1 bromodomain-2 (S178 to E291 residues) expressed in bacterial expression system by BROMOscan assay
[34] = Plasma clearance in iv dosed dog; type: ADME, organism-based, Canis lupus familiaris
[35] = Intrinsic clearance in dog liver microsomes; type: ADME, Canis lupus familiaris, microsome; settings: read-out: CLH (converted)
[36] = target: Bromodomain and WD repeat-containing protein 1 (Homo sapiens, UniProt Q9NSI6); experiment: Binding affinity to human WDR9(2) (A1310 to E1430 residues) expressed in bacterial expression system by BROMOscan assay
[37] = target: Histone acetyltransferase p300 (Homo sapiens, UniProt Q09472); experiment: Binding affinity to human EP300 (A1040 to G1161 residues) expressed in bacterial expression system by BROMOscan assay
[38] = target: Bromodomain adjacent to zinc finger domain protein 2A (Homo sapiens, UniProt Q9UIF9); experiment: Binding affinity to human BAZ2A (M1792 to L1905 residues) expressed in bacterial expression system by BROMOscan assay
[39] = test system: Mus musculus; experiment: Inhibition of LPS-induced IL-6 release in po dosed CD-1 mouse serum assessed as plasma concentration required to show 50% inhibition administered for 1 hr followed by LPS challenge measured after 2 hrs by immunoassay; type: functional, organism-based
Summary of the method: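 Compound given orally to mice, followed by an LPS challenge. Plasma IL-6 and plasma compound concentration were both measured 2 hours after LPS. Inhibition was related to dose and to plasma concentration at the time of cytokine measurement. Values are mean ± SE, n=5 per group.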

[40] = test system: Mus musculus; experiment: Toxicity in NOD.SCID mouse assessed as maximum mean body weight loss at 1 mg/kg, po qd for 25 days (reference value: 9%); type: organism-based; settings: in vivo, 600 h
[41] = target: E3 ubiquitin-protein ligase TRIM33 (Homo sapiens, UniProt Q9UPN9); experiment: Binding affinity to human TRIM33 (PHD, Bromo) (D882 to A1087 residues) expressed in bacterial expression system by BROMOscan assay
Chain of E3 ubiquitin-protein ligase TRIM33 (Q9UPN9 whole entry, the tested form may be a part): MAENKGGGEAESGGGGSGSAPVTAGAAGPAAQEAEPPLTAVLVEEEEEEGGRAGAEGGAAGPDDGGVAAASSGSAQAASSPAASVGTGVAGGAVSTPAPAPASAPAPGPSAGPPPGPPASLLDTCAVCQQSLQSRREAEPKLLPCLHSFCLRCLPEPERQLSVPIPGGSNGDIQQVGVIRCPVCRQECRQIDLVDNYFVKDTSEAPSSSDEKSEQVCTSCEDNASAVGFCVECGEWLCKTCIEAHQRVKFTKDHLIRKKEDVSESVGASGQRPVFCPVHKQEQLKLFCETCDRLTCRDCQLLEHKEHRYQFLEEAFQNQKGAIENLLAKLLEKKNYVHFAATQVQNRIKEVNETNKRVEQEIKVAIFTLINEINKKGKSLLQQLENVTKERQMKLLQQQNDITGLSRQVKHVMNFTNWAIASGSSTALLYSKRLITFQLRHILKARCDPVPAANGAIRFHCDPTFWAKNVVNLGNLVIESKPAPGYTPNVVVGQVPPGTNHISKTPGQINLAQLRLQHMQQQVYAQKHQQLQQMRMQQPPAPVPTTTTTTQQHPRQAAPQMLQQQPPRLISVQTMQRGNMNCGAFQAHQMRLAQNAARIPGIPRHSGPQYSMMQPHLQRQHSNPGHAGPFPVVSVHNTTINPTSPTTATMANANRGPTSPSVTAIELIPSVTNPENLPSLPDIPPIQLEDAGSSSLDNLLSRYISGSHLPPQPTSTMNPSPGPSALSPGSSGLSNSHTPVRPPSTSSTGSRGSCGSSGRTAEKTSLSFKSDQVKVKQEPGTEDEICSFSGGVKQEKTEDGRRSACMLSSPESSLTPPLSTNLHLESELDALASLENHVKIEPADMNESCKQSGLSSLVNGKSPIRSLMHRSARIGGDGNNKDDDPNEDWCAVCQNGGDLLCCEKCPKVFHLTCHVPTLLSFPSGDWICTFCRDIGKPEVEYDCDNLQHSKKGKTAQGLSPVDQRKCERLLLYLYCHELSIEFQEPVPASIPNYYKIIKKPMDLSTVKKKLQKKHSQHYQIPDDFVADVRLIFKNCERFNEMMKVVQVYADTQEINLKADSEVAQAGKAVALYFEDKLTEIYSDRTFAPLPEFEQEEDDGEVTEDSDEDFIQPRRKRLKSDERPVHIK

With `CCS(=O)(=O)Nc1ccc(Oc2ccc(F)cc2F)c(-c2cn(C)c(=O)c3[nH]ccc23)c1` [MIVEBRESIB] the Kd [1] was greater than 1000 nM, the half-life [2] was 4.4 h and the CL free [3] was less than 81.7 mL/min/kg. It also gave a bioavailability [4] of 41%, a clearance [5] of 8.33 mL/min/kg and a CL/F [6] of 83.8 mL/min. It also gave a Kd [7] greater than 1000 nM, a Kd [8] greater than 1000 nM and a CLint scaled [9] of 14.5 mL/min/kg. It also gave a CLint scaled [10] of 66.7 mL/min/kg, a Kd [11] of less than 10 nM and a Ki [12] of 2.2 nM. It also gave a CLint scaled at 10 µM [13] of 66.7 mL/min/kg, a bioavailability [14] of 65% and a FaFg [15] of 0.9. It also gave an EC50 [16] of 13 nM, a Kd [17] greater than 1000 nM and a CLint scaled [18] of 138 mL/min/kg. The inhibition [19] was 86%, the clearance [20] was 10 mL/min/kg and the clearance [21] was 5.5 mL/min/kg. The clearance [22] was 317 mL/min/kg, the fraction unbound at 4 h, 1 µM [23] was 0.023 and the Kd [24] was greater than 1000 nM. The Drug excretion [25] was 76 %ID, the half-life [26] was 2.6 h and the IC50 [27] was 800 nM. The inhibition [28] was 87%, the half-life [29] was 25.1 h and the CLint scaled [30] was 51.7 mL/min/kg. For the same compound, the clearance [31] was 2.33 mL/min/kg, the bioavailability [32] was 33% and the Kd [33] was greater than 1000 nM. For the same compound, the clearance [34] was 3.17 mL/min/kg, the CLint scaled [35] was 51.7 mL/min/kg and the Kd [36] was greater than 1000 nM. It also gave a Kd [37] of 87 nM, a Kd [38] greater than 1000 nM and a Cp [39] of 0.03 to 0.1 µM. The Activity [40] was 6% and the Kd [41] was greater than 1000 nM.
